From PubChem
KCNQ1 pot – potentiators or activators of human KCNQ1 potassium channel | 310,000 tested, 0.35% active | B-score at 10 µM | CHO-K1 KCNQ1, thallium flux FluxOR fluorescence; active compounds read high;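 active = fluorescence ratio B-score, a plate-corrected score, at least three library SD, with initial intensity B-score within 5 SD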
Target sequence (P51787 whole entry, looked up): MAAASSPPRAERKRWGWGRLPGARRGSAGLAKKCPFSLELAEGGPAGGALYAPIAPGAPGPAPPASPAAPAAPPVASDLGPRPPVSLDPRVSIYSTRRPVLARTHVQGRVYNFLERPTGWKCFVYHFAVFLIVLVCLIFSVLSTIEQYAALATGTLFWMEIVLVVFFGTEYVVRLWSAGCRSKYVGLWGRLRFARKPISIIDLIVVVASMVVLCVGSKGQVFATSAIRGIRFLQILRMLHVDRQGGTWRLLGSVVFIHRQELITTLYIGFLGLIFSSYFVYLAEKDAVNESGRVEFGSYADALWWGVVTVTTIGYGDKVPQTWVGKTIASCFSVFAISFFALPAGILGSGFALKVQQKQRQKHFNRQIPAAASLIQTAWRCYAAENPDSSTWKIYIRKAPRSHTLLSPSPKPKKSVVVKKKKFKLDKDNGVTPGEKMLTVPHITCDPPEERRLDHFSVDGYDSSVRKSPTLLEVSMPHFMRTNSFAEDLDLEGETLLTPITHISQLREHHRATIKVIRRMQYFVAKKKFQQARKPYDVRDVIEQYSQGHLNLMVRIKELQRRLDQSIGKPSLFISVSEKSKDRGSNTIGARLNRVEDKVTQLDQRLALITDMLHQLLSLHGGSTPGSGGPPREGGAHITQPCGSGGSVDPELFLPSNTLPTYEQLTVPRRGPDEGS
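assay system = KCNQ1-transfected CHO-K1 cells | medium = assay buffer with matched DMSO | probe or stimulus = depolarizing K+/Tl+ stimulus, K2SO4 and Tl2SO4 each 12.5 mM in 5x stock | dosing = single dose | incubation = dye 90 min, compound 20 min, room temperature | detection = kinetic FluxOR fluorescence, 10 s baseline plus 110 s post-stimulus | evaluation = ratio B score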
hERG rescue – hERG (human) protection from proarrhythmic block; AID 1511; activation (rescue from dofetilide block), less the hit threshold, % at 10 µM; 310,000 tested, 0.51% active; CHO-hERG, FluxOR thallium flux, dofetilide IC70 present; Q12809;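 active = activation above the mean of controls blocked by dofetilide plus 5 SD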;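 also: thallium influx through hERG after potassium depolarization seen as dye fluorescence rise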
KCNK9 inh – blocks the human KCNK9 two-pore domain potassium channel | Q9NPC2 | HEK293 KCNK9, FluxOR thallium flux fluorescence; active compounds read low | B-score at 10 µM | 310,000 tested, 1.2% active;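 active = ratio B-score over 3 SD below the library mean, with starting fluorescence within 5 SD of its mean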;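 also: negative B-score means less thallium flux so channel inhibition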
KCNQ1 block – blocks the human KCNQ1 potassium channel. P51787. CHO-K1 KCNQ1, FluxOR thallium flux fluorescence; active compounds read high. B-score at 10 µM. 310,000 tested, 1.3% active;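 active = compounds whose thallium flux B-score, printed positive for inhibition, exceeds three library SD while starting fluorescence stays within three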;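 also: channel opened by potassium depolarization with thallium stimulus after 20 min compound exposure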
Kir21 block – blocks the mouse Kir2.1 inward-rectifier potassium channel; 310,000 tested, 0.85% active; HEK293-Kir2.1, FluxOR thallium flux fluorescence; active compounds read low; P35561; B-score at 10 µM; AID 1672;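 active = fluorescence ratio B-score at or below minus 3 SD of library scores, with starting-brightness B-score within 2 SD, cut at about -4.2 in these data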;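 also: channel flux triggered by added potassium and thallium sulfate stimulus; B-score of peak minus minimum fluorescence over baseline after thallium stimulus; more negative B-score means stronger Kir2.1 block with less thallium influx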
KCNK3 block – human KCNK3 channel inhibition, primary screen. AID 602410. CHO-KCNK3 thallium flux, FluxOR fluorescence; active compounds read low. B-score at 10 µM. 340,000 tested, 0.84% active;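 active = B-score under library mean minus 4 SD, starting fluorescence ratio at most library mean plus 5 SD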;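 also: more negative B-score means stronger inhibition of thallium flux through KCNK3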
An asterisk follows results filed as active; i = inactive; x = no result shown. Rows were chosen to be rich in hits. Some 3.8% of all compounds tested hit in one or more screens of this group.

SMILES	KCNQ1 pot	hERG rescue	KCNK9 inh	KCNQ1 block	Kir21 block	KCNK3 block
Cc1cc(Br)ccc1OCCNCc1ccccc1	i	-8	i	i	-10*	i
CC(=O)Nc1cc2c(c([N+](=O)[O-])c1C)C(C)(C)CC2(C)C	x	x	x	x	x	i
CC(=O)Nc1cccc(-c2nnc(-c3ccccc3)o2)c1	i	-14	i	i	-1.2	i
COc1ccc(CCNCC(O)COc2cccc(Br)c2)cc1OC (centres undefined)	i	-7	i	i	-1.4	i
N#C/C(=C/c1ccc(N2CCCCC2)cc1)c1cccc(F)c1	i	-10	i	i	-1.4	i
CCOC(=O)c1cc(NC(=O)Cc2ccc(S(=O)(=O)N3CCOCC3)s2)cc(C(=O)OCC)c1	i	-16	i	7*	-0.88	i
O=C1OC(c2ccccc2)(c2cc(Br)ccc2O)c2ccccc21 (centres undefined)	x	x	x	x	x	-9.8*
Cc1oc2cc([N+](=O)[O-])c(O)c([N+](=O)[O-])c2c1C(=O)c1ccc(Cl)cc1	i	-10	i	6*	4.2	i
COc1ccc([C@@H]2CC=C(C(=O)O)CN2S(=O)(=O)c2ccc(C)cc2)cc1OC	x	x	x	x	x	i
CN(C)CCNS(=O)(=O)c1ccc(N2CCN(c3ccc(F)cc3)CC2)c([N+](=O)[O-])c1	i	-7	i	i	-0.08	i
COC1=CC(=O)OC(c2ccco2)C1 (centres undefined)	x	x	x	x	x	i
C/C(=C\C(=O)c1ccncc1)Nc1ccccc1O	i	5.7*	i	i	-0.23	i
CC(=O)C1=C(C)NC(SCC(=O)c2ccc(C)cc2)=C(C#N)C1c1ccco1 (centres undefined)	i	-12	i	6*	1.6	x
O=C(Nc1nc(-c2ccccc2)cs1)c1ccc(N2CCOCC2)c([N+](=O)[O-])c1	i	-10	i	7*	-1.5	i
CCOC(=O)c1c(-n2c(C)cc(C=O)c2C)sc2c1CCCC2	i	-19	i	i	-4.6*	i
CCN(CC)CCN(C(=O)c1ccc2c(c1)CCCC2)c1nc2ccc(C)cc2s1	i	-31	i	12*	0.68	i
CCCNC(=O)N1CCCC(C(=O)c2cccc(Cl)c2)C1 (centres undefined)	i	-15	i	i	0.61	i
COC(=O)c1cc(NC(=O)CN(c2ccc3c(c2)OCO3)S(C)(=O)=O)ccc1Cl	i	-10	-7.4*	i	0	i
O=C(CSc1nnc(-c2ccncc2)n1Cc1ccco1)Nc1ccccc1F	i	-6	-6.9*	i	-1.6	i
CC(=O)c1ccc(NC(=S)NC(=O)c2c(Cl)c(C)nn2C)cc1	11*	-3	i	i	1.4	i
CC(C)(C)c1cc(-c2n[nH]c(=S)n2-c2ccccc2F)n[nH]1	i	9.1*	i	i	0.37	i
COc1ccc(CCN(C)C(=O)c2ccc(COc3ccccc3)o2)cc1OC	i	-11	i	i	-5.8*	i
CCCC(=O)C1=C(O)C(C(=O)OC)C(C)(C)CC1=Nc1cccc2ccccc12 (centres undefined)	i	-4	i	6*	-1.8	i
CCc1nc(C)cn1S(=O)(=O)c1cc(F)ccc1OC	i	-9	i	i	-10	i
COc1ccc(Cl)cc1NC(=O)CSc1nc(N2CCOCC2)nc(N2CCOCC2)n1	i	-14	i	i	-0.07	i
SMILES	KCNQ1 pot	hERG rescue	KCNK9 inh	KCNQ1 block	Kir21 block	KCNK3 block
C=CCC[C@@H](Cc1ccc(F)cc1)C(=O)OC[C@@H](NC(=O)[C@@H](CC=C)CC(=O)N(CCO)Cc1ccccc1)c1ccccc1	x	x	x	x	x	i
Fc1ccc2nc(Nc3nc4c(F)cc(F)cc4s3)sc2c1	i	5.0*	i	i	1.2	i
O=c1cc(-c2cccs2)oc2ccc(Cl)cc12	i	-15	i	i	2	i
COc1ccccc1CN1CC(C(=O)NCc2cnn(C)c2)CCC1=O (centres undefined)	i	-7	i	i	0.43	i
COc1ccc2ccccc2c1-c1sc(Nc2ccccc2)n[n+]1-c1ccc(F)cc1	i	-27	-7.4*	7*	-5.6*	i
CC(CCc1ccccc1)NC(=O)Cc1ccccc1 (centres undefined)	i	-8	i	i	-1.9	i
CSc1ccc(C2C(C(=O)c3ccco3)=C(O)C(=O)N2c2nnc(SC)s2)cc1 (centres undefined)	i	-6	i	i	-0.04	i
CS/C(=N\S(=O)(=O)c1ccc(Cl)cc1)c1ccccc1	i	-3	i	i	-5.3*	i
Cc1ccc2ccccc2c1CSc1nc(N)nc2c1ncn2CC(C)C	x	x	x	x	x	i
CC(=O)n1cc(N(C(=O)CCl)c2ccc([N+](=O)[O-])cc2)c2ccccc21	i	-13	i	7*	-3	i
OC(CNCc1ccc(-c2ccccc2)cc1)c1ccccc1 (centres undefined)	i	-19	i	i	-0.06	i
CCc1nc(C)cn1S(=O)(=O)c1cc(C)c(OC)cc1C	i	-3	i	i	-5.2*	i
Cc1cc(C)c2nc(Nc3nc(-c4ccccc4)cc(=O)[nH]3)nc(C)c2c1	i	-9	i	i	0.05	i
COc1ccccc1/C=C/C(=O)c1cc(Br)ccc1OC(=O)c1ccco1	i	5.0*	i	i	0.29	i
Cc1ccc(-n2cc(C(=O)c3cc(Cl)ccc3O)cc(C#N)c2=O)cc1	i	-8	i	i	-0.46	i
CCC(C(=O)c1ccc(O)cc1)c1ccccc1 (centres undefined)	i	-5	i	i	-5*	i
COc1cccc(C(=O)C2CCCN(C(=O)CCc3scnc3C)C2)c1 (centres undefined)	i	-8	i	i	-0.24	i
CC(=O)C[C@H]1c2cc(C(F)(F)F)ccc2S(=O)(=O)N1C1CCCCC1	10*	-2	i	i	-2.4	i
COc1ccc(CC(=O)NNC(=O)c2nn(Cc3ccccc3)c(=O)c3ccccc23)cc1OC	i	-9	i	i	0.05	i
CS(=O)(=O)C1=NSC2=NC(=O)/C(=C\c3cccn3-c3ccccc3Cl)C(=N)N21	i	-36	i	10*	2.7	i
COC(=O)c1ccc(C(C(=O)NC2CCCCC2)N(C(=O)Cc2cccs2)C2CC2)cc1 (centres undefined)	i	-6	i	6*	0.23	i
CCCCCCCCCc1nc2sc3c(c2c(=O)n1NC(=O)c1ccc([N+](=O)[O-])cc1)CC(C)(C)OC3	i	-10	i	7*	-0.18	i
